Laboratory results published in ChEMBL document CHEMBL4689842, “EUbOPEN Chemogenomics Library wave 1” (2021).

System: Fibroblast
Test: Multiplex assay against human fibroblast
Assay type: toxicity, cell-based
In short: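 Per cents of healthy-nucleus cells form the tubulin, mitochondrial-mass and membrane-permeability phenotype values. Live cells were stained at seeding with Hoechst33342, BioTracker Green Microtubule Cytoskeleton Dye, MitoTracker Red and Annexin V Alexa Fluor 680. After compound addition they were imaged on a CQ1 microscope at 37°C and 5% CO2, and CellPathfinder machine-learning gating split them into Hoechst high-intensity objects or normal cells, normal cells into healthy, pyknosed or fragmented nuclei, and pyknosed cells into mitotic or apoptotic.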

[1] = 12 h, 1 µM, compound concentration 1 uM, replicate 1
[2] = 12 h, 1 µM, compound concentration 1 uM, replicate 2
[3] = 12 h, 10 µM, compound concentration 10 uM, replicate 1
[4] = 12 h, 10 µM, compound concentration 10 uM, replicate 2
[5] = 24 h, 1 µM, compound concentration 1 uM, replicate 1
[6] = 24 h, 1 µM, compound concentration 1 uM, replicate 2
[7] = 24 h, 10 µM, compound concentration 10 uM, replicate 1
[8] = 24 h, 10 µM, compound concentration 10 uM, replicate 2
[9] = 48 h, 1 µM, compound concentration 1 uM, replicate 1
[10] = 48 h, 1 µM, compound concentration 1 uM, replicate 2
[11] = 48 h, 10 µM, compound concentration 10 uM, replicate 1
[12] = 48 h, 10 µM, compound concentration 10 uM, replicate 2

O=C1NCN(c2ccccc2)C12CCN(CCCOc1ccc(F)cc1)CC2 [SPIRAMIDE]
Population Apoptotic (%) [1]: 75%
Population Fragmented Nuclei (%) [1]: 40%
Population Healthy Nuclei (%) [1]: 31%
Population Hoechst High Intensity Objects (%) [1]: 15%
Population Membrane Permeable-Phenotype (%) [1]: 22%
Population Mitochondria Different-Phenotype (%) [1]: 11%
Population Mitotic Cells (%) [1]: 24%
Population Normal (%) [1]: 84%
Population Pyknosed Nuclei (%) [1]: 28%
Population Tubulin-Different-Phenotype (%) [1]: 33%
Total Cell Count [1]: 136
Population Apoptotic (%) [2]: 0%
Population Fragmented Nuclei (%) [2]: 10%
Population Healthy Nuclei (%) [2]: 88%
Population Hoechst High Intensity Objects (%) [2]: 7%
Population Membrane Permeable-Phenotype (%) [2]: 0%
Population Mitochondria Different-Phenotype (%) [2]: 10%
Population Mitotic Cells (%) [2]: 100%
Population Normal (%) [2]: 92%
Population Pyknosed Nuclei (%) [2]: 1%
Population Tubulin-Different-Phenotype (%) [2]: 6%
Total Cell Count [2]: 74
Population Apoptotic (%) [3]: 66%
Population Fragmented Nuclei (%) [3]: 25%
Population Healthy Nuclei (%) [3]: 44%
Population Hoechst High Intensity Objects (%) [3]: 13%
Population Membrane Permeable-Phenotype (%) [3]: 6%
Population Mitochondria Different-Phenotype (%) [3]: 54%
Population Mitotic Cells (%) [3]: 33%
Population Normal (%) [3]: 86%
Population Pyknosed Nuclei (%) [3]: 30%
Population Tubulin-Different-Phenotype (%) [3]: 82%
Total Cell Count [3]: 162
Population Apoptotic (%) [4]: 50%
Population Fragmented Nuclei (%) [4]: 3%
Population Healthy Nuclei (%) [4]: 88%
Population Hoechst High Intensity Objects (%) [4]: 8%
Population Membrane Permeable-Phenotype (%) [4]: 2%
Population Mitochondria Different-Phenotype (%) [4]: 27%
Population Mitotic Cells (%) [4]: 50%
Population Normal (%) [4]: 91%
Population Pyknosed Nuclei (%) [4]: 7%
Population Tubulin-Different-Phenotype (%) [4]: 12%
Total Cell Count [4]: 91
Population Apoptotic (%) [5]: 57%
Population Fragmented Nuclei (%) [5]: 31%
Population Healthy Nuclei (%) [5]: 45%
Population Hoechst High Intensity Objects (%) [5]: 13%
Population Membrane Permeable-Phenotype (%) [5]: 25%
Population Mitochondria Different-Phenotype (%) [5]: 5%
Population Mitotic Cells (%) [5]: 42%
Population Normal (%) [5]: 86%
Population Pyknosed Nuclei (%) [5]: 22%
Population Tubulin-Different-Phenotype (%) [5]: 44%
Total Cell Count [5]: 132
Population Apoptotic (%) [6]: 0%
Population Fragmented Nuclei (%) [6]: 7%
Population Healthy Nuclei (%) [6]: 89%
Population Hoechst High Intensity Objects (%) [6]: 6%
Population Membrane Permeable-Phenotype (%) [6]: 2%
Population Mitochondria Different-Phenotype (%) [6]: 7%
Population Mitotic Cells (%) [6]: 100%
Population Normal (%) [6]: 93%
Population Pyknosed Nuclei (%) [6]: 3%
Population Tubulin-Different-Phenotype (%) [6]: 7%
Total Cell Count [6]: 76
Population Apoptotic (%) [7]: 70%
Population Fragmented Nuclei (%) [7]: 20%
Population Healthy Nuclei (%) [7]: 60%
Population Hoechst High Intensity Objects (%) [7]: 16%
Population Membrane Permeable-Phenotype (%) [7]: 10%
Population Mitochondria Different-Phenotype (%) [7]: 44%
Population Mitotic Cells (%) [7]: 29%
Population Normal (%) [7]: 83%
Population Pyknosed Nuclei (%) [7]: 18%
Population Tubulin-Different-Phenotype (%) [7]: 85%
Total Cell Count [7]: 177
Population Apoptotic (%) [8]: 27%
Population Fragmented Nuclei (%) [8]: 3%
Population Healthy Nuclei (%) [8]: 78%
Population Hoechst High Intensity Objects (%) [8]: 6%
Population Membrane Permeable-Phenotype (%) [8]: 2%
Population Mitochondria Different-Phenotype (%) [8]: 21%
Population Mitotic Cells (%) [8]: 72%
Population Normal (%) [8]: 93%
Population Tubulin-Different-Phenotype (%) [8]: 10%
Total Cell Count [8]: 118
Population Apoptotic (%) [9]: 60%
Population Fragmented Nuclei (%) [9]: 36%
Population Healthy Nuclei (%) [9]: 45%
Population Hoechst High Intensity Objects (%) [9]: 14%
Population Membrane Permeable-Phenotype (%) [9]: 32%
Population Mitochondria Different-Phenotype (%) [9]: 5%
Population Mitotic Cells (%) [9]: 40%
Population Normal (%) [9]: 85%
Population Pyknosed Nuclei (%) [9]: 17%
Population Tubulin-Different-Phenotype (%) [9]: 34%
Total Cell Count [9]: 133
Population Apoptotic (%) [10]: 0%
Population Fragmented Nuclei (%) [10]: 15%
Population Healthy Nuclei (%) [10]: 83%
Population Hoechst High Intensity Objects (%) [10]: 5%
Population Membrane Permeable-Phenotype (%) [10]: 13%
Population Mitochondria Different-Phenotype (%) [10]: 0%
Population Mitotic Cells (%) [10]: 100%
Population Normal (%) [10]: 94%
Population Pyknosed Nuclei (%) [10]: 0%
Population Tubulin-Different-Phenotype (%) [10]: 36%
Total Cell Count [10]: 137
Population Apoptotic (%) [11]: 69%
Population Fragmented Nuclei (%) [11]: 31%
Population Healthy Nuclei (%) [11]: 59%
Population Hoechst High Intensity Objects (%) [11]: 22%
Population Membrane Permeable-Phenotype (%) [11]: 3%
Population Mitochondria Different-Phenotype (%) [11]: 47%
Population Mitotic Cells (%) [11]: 30%
Population Normal (%) [11]: 77%
Population Pyknosed Nuclei (%) [11]: 9%
Population Tubulin-Different-Phenotype (%) [11]: 80%
Total Cell Count [11]: 186
Population Apoptotic (%) [12]: 50%
Population Healthy Nuclei (%) [12]: 64%
Population Hoechst High Intensity Objects (%) [12]: 9%
Population Membrane Permeable-Phenotype (%) [12]: 8%
Population Mitochondria Different-Phenotype (%) [12]: 2%
Population Mitotic Cells (%) [12]: 50%
Population Normal (%) [12]: 90%
Population Pyknosed Nuclei (%) [12]: 3%
Population Tubulin-Different-Phenotype (%) [12]: 29%
Total Cell Count [12]: 123
